T cruzi repl: T. cruzi replication inhibition; T. cruzi beta-gal in NIH3T3, luminescence, 90 h; inhibition, % (test concentration not listed); 300,000 tested, 1.4% active; AID 1885;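 active = mean inhibition across valid replicates above about 55%, limit read from the data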;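 also: signal also drops with host cell toxicity which is not excluded here; higher percent means less beta-gal luminescence so fewer parasites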
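assay system = mouse NIH/3T3 fibroblasts infected with β-gal-expressing T. cruzi Tulahuen C4 | input = 5,000 NIH/3T3 host cells per well | buffer or medium = DMEM plus 2% FBS | timing = 3 h host attachment, then at least 90 h co-culture | measured by = GalScreen luminescence, 60 min | evaluation = luminescence reflecting intracellular parasite burden, expressed as percent inhibition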
SKKanGAS inh: blocks kanamycin growth of S. pyogenes SKKanGAS strain. BacTiter-Glo, 6 h. inhibition, % at 7.5 µM. AID 1662. 300,000 tested, 1.3% active;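 active = mean replicate score, as percent of positive control median, at least 50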;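 also: strain carries kanamycin resistance gene driven by streptokinase promoter and grows in 40 µg/ml kanamycin; loss of luminescence reflects streptokinase promoter inhibition or plain growth inhibition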
CSC inhib: blocks cancer stem cells. cancer stem cell-like cells viability, luminescence. inhibition, % at 7.5 µM. 300,000 tested, 1.1% active. AID 2717; in the data active = inhibition above about 75%; tested in HMLE shEcad cells
L major viab: Leishmania major promastigote growth inhibition; Leishmania major promastigotes, resazurin fluorescence viability; 200,000 tested, 9% active; inhibition, % at 10 µM; in the data active = inhibition above about 50%;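 also: promastigotes grown with compound for 44 hours at 28 °C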
Mdm2-MdmX inh: inhibitors of human Mdm2/MdmX interaction; SaOS-2 split-luciferase Mdm2/MdmX complementation, luminescence; AID 485346; inhibition, % at 8 µM; 330,000 tested, 3% active; O15151+Q00987;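 active = inhibition of at least 50% at 8 µM in the primary screen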
Target sequence (O15151 whole entry, looked up): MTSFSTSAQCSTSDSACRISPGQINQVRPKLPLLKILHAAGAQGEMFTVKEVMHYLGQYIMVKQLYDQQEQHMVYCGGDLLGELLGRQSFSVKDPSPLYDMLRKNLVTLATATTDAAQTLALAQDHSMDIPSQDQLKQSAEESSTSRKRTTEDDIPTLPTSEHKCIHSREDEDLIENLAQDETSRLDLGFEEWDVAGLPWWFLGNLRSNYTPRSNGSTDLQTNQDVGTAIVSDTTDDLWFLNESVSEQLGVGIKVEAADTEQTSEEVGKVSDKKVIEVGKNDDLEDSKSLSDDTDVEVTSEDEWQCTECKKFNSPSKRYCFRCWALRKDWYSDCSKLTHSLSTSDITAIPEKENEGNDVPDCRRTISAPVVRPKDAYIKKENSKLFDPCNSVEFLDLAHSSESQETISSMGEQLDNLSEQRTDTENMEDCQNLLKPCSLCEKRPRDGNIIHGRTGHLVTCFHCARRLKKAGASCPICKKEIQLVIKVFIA
Target sequence (Q00987 whole entry, looked up): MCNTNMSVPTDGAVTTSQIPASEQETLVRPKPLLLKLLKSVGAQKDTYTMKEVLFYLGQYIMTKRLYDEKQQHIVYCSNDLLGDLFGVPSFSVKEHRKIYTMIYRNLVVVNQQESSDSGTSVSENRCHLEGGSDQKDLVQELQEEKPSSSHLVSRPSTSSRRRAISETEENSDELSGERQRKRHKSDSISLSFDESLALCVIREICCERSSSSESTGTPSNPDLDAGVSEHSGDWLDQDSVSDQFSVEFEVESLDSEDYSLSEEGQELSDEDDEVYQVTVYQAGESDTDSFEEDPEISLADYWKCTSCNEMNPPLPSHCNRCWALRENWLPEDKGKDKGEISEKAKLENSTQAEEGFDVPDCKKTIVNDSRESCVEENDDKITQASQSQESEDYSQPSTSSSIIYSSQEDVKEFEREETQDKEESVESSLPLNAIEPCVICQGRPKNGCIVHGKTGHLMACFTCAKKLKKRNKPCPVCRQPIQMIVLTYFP
Beta cell apopt: blocks beta cell apoptosis. protection from apoptosis, % (no concentration beside the values). INS-1E cytokine-induced death, ATP luminescence, 48 h; percent of positive-control rescue, neutral wells zero. 300,000 tested, 0.8% active. AID 435005;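 active = Every replicate reaches about 75%, or at least half do and their mean reaches it too, limit read from the data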;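 also: higher means more ATP so stronger rescue from cytokine killing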
Each line names hits and unclear results; the compound was inactive in the other large screens. Only some compounds are listed: those with a hit (about 9.4% of all), similar ones and a draw of the others.

Nc1nc2nn(-c3ccccc3)nc2c(=O)[nH]1	none (no result: L major viab)
COc1ccc(C2C(C(=O)OC3CCCCC3)=C(C)Nc3nnnn32)c(OC)c1OC (stereo unspecified)	L major viab 91
COc1ccc(-c2cccc([C@H]3[C@@H]4C=CCC[C@@]4(C)C(=O)N3Cc3ccccc3)c2)cc1	CSC inhib 82 (no result: L major viab)
NC(=O)c1cc2c(s1)-c1cc(Cl)ccc1SC2	none (no result: L major viab)
O=C(Nc1ccc2nc3n(c(=O)c2c1)CCCC3)c1ccccc1[N+](=O)[O-]	L major viab 56
CC(C)Cn1c(N)c(C(=O)COC(=O)c2ccc(O)cc2)c(=O)n(C)c1=O	none
COCC(C)NC(=O)CCS(=O)(=O)c1nc(-c2ccc(OC)cc2)cc(C(F)(F)F)n1 (stereo unspecified)	none
CCS(=O)(=O)NCC(c1cccnc1)N1CCN(c2ccccc2F)CC1 (stereo unspecified)	L major viab 78
Cc1noc(C)c1C(c1ccccc1)c1ccccc1	none
O=S(=O)(Nc1ccc(Cl)cc1)c1ccc(N2CCOCC2)c(NC(=S)NCCN2CCOCC2)c1	none
Cc1[nH]ccc(=O)c1OCc1c(Cl)cccc1Cl	none (no result: Beta cell apopt)
O=C(Cn1nc(C(=O)O)c2ccccc2c1=O)NC12CC3CC(CC(C3)C1)C2	none (no result: Beta cell apopt)
Cc1ccc(OCCN(C)C(=O)c2cc(COc3ccc(F)cc3F)on2)cc1	none (no result: L major viab, Beta cell apopt)
COc1cc(/C=N/NC(=O)CC23CC4CC(CC(C4)C2)C3)cc(Br)c1OCC(=O)N(C)C	L major viab 93
COc1cccc(CN2CCCC(C(=O)c3ccc4c(c3)OCO4)C2)c1O (stereo unspecified)	L major viab 82
CC(=O)NCCOC(=O)Nc1sc(=S)n(C)c1C	none (no result: CSC inhib)
COc1ccc(CCN2CC(C(=O)NCCN3CCCC3=O)CCC2=O)cc1 (stereo unspecified)	none (no result: L major viab)
CC(C)Cn1c(=O)c(C(=O)N/N=C/c2cccc(F)c2)c(O)c2ccccc21	SKKanGAS inh 63.8, L major viab 70.1
COc1ccc(/C=N/NC(N)=S)cc1OC(=O)c1ccccc1	L major viab 79 (no result: Beta cell apopt)
CC1N(C)c2cc(NC(=O)c3ccco3)ccc2C1(C)C (stereo unspecified)	none
Cc1ccc(C2C(C(=O)c3cc4ccccc4o3)=C(O)C(=O)N2c2cc(C)on2)cc1 (stereo unspecified)	SKKanGAS inh 59 (no result: L major viab)
O=C(NCc1ccccc1)C1COc2ccccc2O1 (stereo unspecified)	none
COc1ccc(N2CCN(C(=O)[C@@H]3CCCN3C3=NS(=O)(=O)c4ccccc43)CC2)cc1	none (no result: T cruzi repl, SKKanGAS inh, CSC inhib, L major viab)
Cc1[nH]n(C2=NCCS2)c(=O)c1N=Nc1ccccc1	L major viab 80
CCOC(=O)c1ccc(NC(=O)c2cn(CCC#N)nc2-c2ccc3c(c2)OCCO3)cc1	L major viab 68.3
COc1cccc(OC)c1OCCCCCCN1CCN(C)CC1	none (no result: L major viab)
COc1cc(/C=C/c2ccc3c(Br)cc(Br)c(O)c3n2)ccc1O	SKKanGAS inh 97, CSC inhib 115 (no result: L major viab, Mdm2-MdmX inh)
Cc1ccccc1N=C1SC(CC(=O)Nc2ccc3ccccc3c2)C(=O)N1Cc1ccccn1 (stereo unspecified)	CSC inhib 78, L major viab 98
O=C1C2=C(NC(=S)NC2c2ccc(Cl)cc2)NC(c2ccc(Cl)cc2)N1c1ccc(Cl)cc1 (stereo unspecified)	T cruzi repl 57, SKKanGAS inh 105, CSC inhib 101, L major viab 100
O=C(NCC(F)(F)F)c1ccc(S(=O)(=O)Nc2ccccc2N2CCCC2)cc1	none (no result: T cruzi repl, SKKanGAS inh, L major viab)
Cc1cc(NC(=O)CSc2nnc(-c3cccc(F)c3)n2N)no1	none (no result: T cruzi repl, SKKanGAS inh, L major viab)
COc1ccc(N2Cc3ccc(C(=O)N/N=C\c4ccc(O)cc4O)cc3C2)cc1	CSC inhib 91 (no result: L major viab)
O=C(NCC1CCCO1)C1CCN(S(=O)(=O)c2cc(Cl)ccc2Cl)CC1 (stereo unspecified)	none (no result: CSC inhib, L major viab)
CC1/C(=N/O)CC(c2ccccc2)N(C)C1c1ccccc1 (stereo unspecified)	none
COc1ccc(NC(=O)c2cn(-c3ccccc3)nc2-c2ccncc2)cc1	none
CC1Cc2ccccc2N1S(=O)(=O)c1cnc[nH]1 (stereo unspecified)	none
CC(C)(C)c1ccccc1NC(=O)Cn1c(=O)cnc2ccccc21	L major viab 55
Cc1ccc(C)c(NC(=S)N2CCC(NC(=O)c3ccco3)CC2)c1	none (no result: L major viab)
COc1ccccc1NC(=O)C1=C(C)Nc2ncnn2C1c1ccccc1C (stereo unspecified)	none
CCCOc1ccc(C(=O)NNC(=S)NC(=O)c2ccccc2)cc1	SKKanGAS inh 107 (no result: L major viab)
Cn1c(-c2ccc(F)cc2)cnc1NCc1ccc(F)cc1	L major viab 88
O=[N+]([O-])c1cc(Cl)ccc1Sc1cccc2cccnc12	none
C=CCN1C(=O)C(C)S/C1=N\S(=O)(=O)c1ccc(Cl)cc1 (stereo unspecified)	L major viab 52
CCOC(=O)CSc1nnc(NC(=O)c2cc([N+](=O)[O-])cc([N+](=O)[O-])c2)s1	L major viab 82
CCS(=O)(=O)N1Cc2ccccc2CC1C(=O)Nc1nc2ccc(C)cc2s1 (stereo unspecified)	L major viab 92.4
O=C(CCCn1cnc([N+](=O)[O-])n1)Nc1ccc(Cl)cc1Cl	T cruzi repl 58
Cc1cccc(C)c1NC(=O)CNC(=O)C(C)N1CCN(c2cccc(Cl)c2)CC1 (stereo unspecified)	none (no result: T cruzi repl, SKKanGAS inh, CSC inhib, L major viab)
COc1ccc(-c2nc(CS(=O)CC(=O)NCCCN3CCOCC3)c(C)o2)cc1OC (stereo unspecified)	none (no result: L major viab)
Cc1csc(NC(=O)C2COc3ccccc3O2)n1 (stereo unspecified)	none
O=C(Nc1ccc(Cl)c(Cl)c1)Nc1ccccc1NS(=O)(=O)c1cccs1	CSC inhib 99
O=C(O)CCn1cc(/C=C\C(=O)c2ccc(Cl)cc2)c(-c2cccc(Br)c2)n1	SKKanGAS inh 79
O=C1c2ccc(-c3ccc(Cl)c(C(F)(F)F)c3)cc2S(=O)(=O)c2cccc(C(=O)N3CCN(c4ccc(Cl)cn4)CC3)c21	none (no result: T cruzi repl, SKKanGAS inh, CSC inhib, L major viab)
CCN(Cc1ccccc1)S(=O)(=O)c1ccc(C(=O)Nc2nnc(C3CC3)o2)cc1	SKKanGAS inh 97.6, L major viab 98.2
CC(=O)N1N=C(c2ccccc2)OC1c1ccc([N+](=O)[O-])s1 (stereo unspecified)	T cruzi repl 84, L major viab 100
Cc1ccc(/C=C/C(=O)Nc2nnc(C)s2)o1	L major viab 55
c1ccc2c(C3=NNC(=NC4CC4)SC3)c[nH]c2c1	L major viab 97
CCN1CCN(c2nc(N)c([N+](=O)[O-])c(Nc3cccc(C)c3)n2)CC1	L major viab 99.9
Cc1ccc(S(=O)(=O)c2c(N)n(CCN3CCOCC3)c3nc4ccccc4nc23)cc1C	none
CCc1ccc(C(=O)NNc2ccc(Cl)cc2)cc1	CSC inhib 99 (no result: L major viab)
Cc1cc(-c2ccccc2)nc2cc(C(=O)NCCCn3ccnc3)nn12	none
O=[N+]([O-])c1cccc(C2NCC(c3ccccc3Cl)c3c2[nH]c2ccccc32)c1 (stereo unspecified)	CSC inhib 131
CCC(=O)N1CCc2cc(S(=O)(=O)Nc3ccc4c(c3)OCCO4)ccc21	none
CCC(=O)NC(c1ccc(C)cc1)c1cc([N+](=O)[O-])c2cccnc2c1O (stereo unspecified)	T cruzi repl 63, SKKanGAS inh 87, CSC inhib 100, Beta cell apopt 83 (no result: Mdm2-MdmX inh)
Cc1nc2ccc(N=NC3=C(O)CC(C)(C)CC3=O)cc2s1	L major viab 91

Source: PubChem BioAssay
